One data set addresses DNA polymerase beta (Rattus norvegicus, UniProt P06766). Put plainly: Inhibition of rat DNA polymerase beta expressed in Escherichia coli JMpbeta5 assessed as inhibition of incorporation of dTTP into poly(dA)/oligo(dT)18 after 60 mins. An outline of the steps:
(§1)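 Compound in DMSO was sonicated for 30 s, then held with enzyme (0.05 units final) at 0 °C for 10 min in 50 mM Tris-HCl pH 7.5, 1 mM DTT, 50% glycerol, 0.1 mM EDTA. The mixture was added to the standard reaction mix with poly(dA)/oligo(dT)18 (A/T = 2/1) and dTTP, 37 °C, 60 min. Activity was relative to no-inhibitor control; mean ± SE, three independent experiments.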

In data set [1] the target is DNA polymerase eta (Homo sapiens) (UniProt Q9Y253). Put plainly: Inhibition of C-terminal-His6-tagged human pol eta expressed in Escherichia coli assessed as inhibition of incorporation of dTTP into poly(dA)/oligo(dT)18 after 60 mins.
Data set [2] concerns the target T1, DNA polymerase delta catalytic subunit (Homo sapiens, UniProt P28340).
T1 sequence (P28340 whole entry): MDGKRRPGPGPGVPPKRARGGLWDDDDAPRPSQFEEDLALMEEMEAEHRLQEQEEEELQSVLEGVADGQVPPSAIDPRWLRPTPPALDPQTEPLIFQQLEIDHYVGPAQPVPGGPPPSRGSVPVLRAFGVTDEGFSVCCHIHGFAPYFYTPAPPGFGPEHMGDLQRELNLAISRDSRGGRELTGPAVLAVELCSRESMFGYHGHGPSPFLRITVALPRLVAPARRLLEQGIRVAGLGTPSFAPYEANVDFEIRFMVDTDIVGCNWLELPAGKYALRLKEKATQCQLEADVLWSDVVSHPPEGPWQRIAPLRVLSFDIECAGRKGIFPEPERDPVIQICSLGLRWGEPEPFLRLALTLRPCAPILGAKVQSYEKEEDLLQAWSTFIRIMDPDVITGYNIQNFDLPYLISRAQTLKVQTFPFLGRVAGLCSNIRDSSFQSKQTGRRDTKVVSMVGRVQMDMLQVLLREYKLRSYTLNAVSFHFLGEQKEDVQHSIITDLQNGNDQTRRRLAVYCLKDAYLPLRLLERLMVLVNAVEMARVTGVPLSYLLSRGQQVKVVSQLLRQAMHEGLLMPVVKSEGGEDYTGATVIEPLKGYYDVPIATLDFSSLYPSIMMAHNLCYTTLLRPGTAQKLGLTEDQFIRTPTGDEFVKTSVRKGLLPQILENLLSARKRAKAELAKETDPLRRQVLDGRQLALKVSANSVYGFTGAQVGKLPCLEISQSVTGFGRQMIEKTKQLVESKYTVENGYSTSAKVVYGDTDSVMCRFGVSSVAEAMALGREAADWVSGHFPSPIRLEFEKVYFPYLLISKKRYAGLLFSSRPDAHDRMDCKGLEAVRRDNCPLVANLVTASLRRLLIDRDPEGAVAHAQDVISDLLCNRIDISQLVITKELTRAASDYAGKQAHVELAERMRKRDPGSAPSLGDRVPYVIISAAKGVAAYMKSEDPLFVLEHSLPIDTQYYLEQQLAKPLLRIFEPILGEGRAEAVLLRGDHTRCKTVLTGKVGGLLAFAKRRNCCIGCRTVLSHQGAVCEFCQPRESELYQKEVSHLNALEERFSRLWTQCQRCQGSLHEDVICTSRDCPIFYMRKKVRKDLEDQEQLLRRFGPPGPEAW
Briefly: Inhibition of human DNA polymerase delta assessed as inhibition of incorporation of dTTP into poly(dA)/oligo(dT)18 after 60 mins. The gist of the method:
as §1

Data set [3] can be described thus: Growth inhibition of HUVEC cells after 72 hrs by WST-1 assay. As to conditions: human. It is filed as cell-based. An outline of the steps:
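Normal cells (HDF, HUVEC) were grown in Eagle's MEM with 4.5 g/L glucose, 10% FCS, 5 mM L-glutamine and penicillin/streptomycin, 37 °C, 5% CO2. Cells were seeded at 1 × 10^4 per well, cultured 12 h, then exposed to compound (0.5% DMSO final) for 72 h. Viability was read by WST-1 at 450/630 nm. GI50 given as mean ± SE of five experiments.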
In general terms: Tetrazolium assays rely on reduction of a dye to a coloured formazan, in cell work by metabolically active cells.

In another data set the target is Polynucleotide kinase (Enterobacteria phage T4, UniProt P06855). Briefly: Inhibition of T4 arnN8l pseT 1 polynucleotide kinase assessed as inhibition of Salmon sperm DNA phosphorylation using [gamma32P]ATP by liquid scintillation counting. Details: species or system Tequatrovirus T4.
In the next data set the target is T2, DNA polymerase iota (Mus musculus, UniProt Q6R3M4).
T2 sequence (Q6R3M4 whole entry): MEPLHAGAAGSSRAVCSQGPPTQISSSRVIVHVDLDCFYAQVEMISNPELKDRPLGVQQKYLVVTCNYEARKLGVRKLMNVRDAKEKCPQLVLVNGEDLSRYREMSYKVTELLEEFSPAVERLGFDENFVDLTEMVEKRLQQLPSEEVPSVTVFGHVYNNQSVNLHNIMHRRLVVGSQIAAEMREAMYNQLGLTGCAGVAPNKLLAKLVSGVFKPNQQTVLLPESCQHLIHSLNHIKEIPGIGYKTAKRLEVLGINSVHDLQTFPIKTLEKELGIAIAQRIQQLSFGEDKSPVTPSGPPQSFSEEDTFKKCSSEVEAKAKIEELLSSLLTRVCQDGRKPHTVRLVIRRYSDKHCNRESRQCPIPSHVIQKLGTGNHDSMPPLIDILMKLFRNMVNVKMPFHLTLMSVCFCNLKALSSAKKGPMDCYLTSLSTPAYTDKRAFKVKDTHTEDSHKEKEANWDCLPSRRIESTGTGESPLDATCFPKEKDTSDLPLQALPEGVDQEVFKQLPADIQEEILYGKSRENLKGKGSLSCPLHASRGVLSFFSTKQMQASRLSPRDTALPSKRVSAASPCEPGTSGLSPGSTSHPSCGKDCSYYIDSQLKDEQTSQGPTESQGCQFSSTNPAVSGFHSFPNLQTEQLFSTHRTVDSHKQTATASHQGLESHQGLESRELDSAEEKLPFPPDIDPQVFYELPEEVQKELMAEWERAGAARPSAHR
Put plainly: Inhibition of mouse recombinant C-terminal-His6-tagged DNA polymerase iota assessed as inhibition of incorporation of dTTP into poly(dA)/oligo(dT)18 after 60 mins. An outline of the steps:
as §1

The next data set deals with Escherichia coli. Put plainly: Inhibition of Escherichia coli polymerase DNA polymerase 1 Klenow fragment assessed as inhibition of incorporation of dTTP into activated DNA primer after 60 mins.
Data set [4] can be described thus: Inhibition of rice cv. Nipponbare recombinant C-terminal-His6-tagged DNA polymerase lambda expressed in Escherichia coli assessed as inhibition of incorporation of dTTP into poly(dA)/oligo(dT)18 after 60 mins. Details: species or system Oryza sativa. The gist of the method:
as §1

Calls of active or inactive are those of the source. No cut-off for these calls is given here. A value given as a limit tells only on which side of the number the result lay.

Polynucleotide kinase, sequence (P06855 whole entry, looked up): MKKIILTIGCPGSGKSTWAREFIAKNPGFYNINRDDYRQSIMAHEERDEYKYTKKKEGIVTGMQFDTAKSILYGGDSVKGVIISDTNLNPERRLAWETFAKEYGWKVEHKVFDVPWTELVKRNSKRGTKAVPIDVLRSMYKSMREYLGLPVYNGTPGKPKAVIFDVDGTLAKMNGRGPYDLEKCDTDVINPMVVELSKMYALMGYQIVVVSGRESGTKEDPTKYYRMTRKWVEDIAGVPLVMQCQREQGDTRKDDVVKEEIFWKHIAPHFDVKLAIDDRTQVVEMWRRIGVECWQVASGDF
DNA polymerase eta (Homo sapiens), sequence (Q9Y253 whole entry, looked up): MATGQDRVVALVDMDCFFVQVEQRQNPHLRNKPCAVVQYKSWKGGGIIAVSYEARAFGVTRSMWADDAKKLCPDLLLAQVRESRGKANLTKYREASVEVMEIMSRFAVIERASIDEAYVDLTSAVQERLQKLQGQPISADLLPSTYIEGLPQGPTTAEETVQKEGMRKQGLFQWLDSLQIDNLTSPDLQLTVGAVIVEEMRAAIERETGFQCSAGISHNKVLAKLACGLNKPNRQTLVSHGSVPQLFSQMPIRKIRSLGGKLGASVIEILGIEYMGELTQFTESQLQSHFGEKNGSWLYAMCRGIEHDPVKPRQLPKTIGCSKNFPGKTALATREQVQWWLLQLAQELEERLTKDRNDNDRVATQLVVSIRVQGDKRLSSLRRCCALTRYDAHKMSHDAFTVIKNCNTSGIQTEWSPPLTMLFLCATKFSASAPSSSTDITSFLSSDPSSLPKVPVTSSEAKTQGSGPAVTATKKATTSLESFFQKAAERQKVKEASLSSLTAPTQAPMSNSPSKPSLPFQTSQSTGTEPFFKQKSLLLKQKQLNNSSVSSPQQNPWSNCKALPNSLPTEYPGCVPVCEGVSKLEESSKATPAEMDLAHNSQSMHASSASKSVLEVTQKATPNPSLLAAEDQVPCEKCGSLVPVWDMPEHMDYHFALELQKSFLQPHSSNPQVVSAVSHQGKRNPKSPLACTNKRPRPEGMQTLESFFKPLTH

Take `Cc1cc(O)cc(O)c1C(=O)O[C@H]1[C@@H]2COC(/C=C/CO)=CC2=CC(=O)[C@@]1(C)O` [PINOPHILIN B]: the half-inhibitory concentration (IC50) at DNA polymerase beta is > 200 µM; in data set [1] it was 92.1 µM; in data set [2] it was 96.4 µM; at Polynucleotide kinase it was > 200 µM; at DNA polymerase iota it was 91 µM; in data set [4] it was > 200 µM. The concentration for 50% growth inhibition (GI50) at 72 h in data set [3] was > 200 µM. Moreover, the inhibition result in the data set on Escherichia coli was “inactive”.

With `C/C=C/C1=CC2=CC(=O)[C@@](C)(O)[C@@H](OC(=O)c3c(C)cc(O)cc3O)[C@@H]2CO1`, the IC50 on DNA polymerase beta is > 200 µM; in data set [1], 63.1 µM; in data set [2] it was 68 µM; at Polynucleotide kinase, > 200 µM; on DNA polymerase iota, 63.8 µM; in data set [4] it was > 200 µM. The 50% growth inhibitory concentration (GI50) at 72 h in data set [3] was > 200 µM. Further, the inhibition entry with Escherichia coli was “inactive”.

With `C/C=C/C1=CC2=CC(=O)[C@@](C)(OC(=O)c3c(C)cc(O)cc3O)[C@@H](O)[C@@H]2CO1` [PINOPHILIN A], the IC50 is > 200 µM on DNA polymerase beta; 50.9 µM in data set [1]; 54.5 µM in data set [2]; > 200 µM at Polynucleotide kinase; 50.2 µM on DNA polymerase iota; > 200 µM in data set [4]. For the same molecule, in data set [3], the GI50 at 72 h was > 200 µM. Moreover, the inhibition entry in the data set on Escherichia coli is “inactive”.

The term IC50 denotes the concentration needed to halve the response being measured. Usually GI50 stands for the concentration giving 50% growth inhibition.

For the origin of these results see ChEMBL document CHEMBL2010709, “Pinophilins A and B, inhibitors of mammalian A-, B-, and Y-family DNA polymerases and human cancer cell proliferation” (J Nat Prod, 2012).
